Measurements of several laboratories.
Compare with care: the assays were run in different laboratories.

Compound	cell line	read-out	action	method	time	notes	IC50
OCc1ccc(-c2nn(Cc3ccncc3)c3cccnc23)o1	CC-LP-1	cell growth or viability		ATP luminescence			> 46 µM
O=C(NO)c1ccc(Cn2cnc3c(Nc4cccc([N+](=O)[O-])c4)ncnc32)cc1	HEL	cell growth or viability		MTT	72 h		2.07 µM
Cc1cnc(CNC(=O)c2c(=O)c3ccc(N4CCCN(C)CC4)nc3n3c2sc2ccccc23)cn1	SNU-449	cell growth or viability		imaging	72 h		0.37 µM
Cc1nc(Nc2ncc(C(=O)Nc3c(C)cccc3Cl)s2)cc(N2CC[C@H](O)C2)n1	P3HR-1	cell growth or viability		ATP luminescence	72 h		> 10 µM
O=C(NO)c1ccc(Cn2cnc3c(Nc4ccc(Cl)cc4)ncnc32)cc1	HEL	cell growth or viability		MTT	72 h		0.77 µM
CCC(=CCc1c(O)cc2c(c1O)C(=O)C[C@H](c1ccccc1O)O2)CC	HeLa	cell growth or viability		MTT	48 h		37.4 µM
CN1C(=O)C(=O)c2cc3c(c4c2c1cc1ccccc14)OCO3	H69AR	cell growth or viability		MTT	75 h		44.6 µM
O=C(NO)c1ccc(Cn2cnc3c(Nc4ccc(Br)cc4F)ncnc32)cc1	NB-4	cell growth or viability		MTT	72 h		1.41 µM
OCc1ccc(-c2nn(Cc3ccncc3)c3ccccc23)o1	CC-LP-1	cell growth or viability		ATP luminescence			> 46 µM
COC(=O)c1cc(C(C)=NNc2nc(-c3ccc4c(c3)OCCCO4)cs2)ccc1O	HSF	cell growth or viability		MTT	96 h		231 µM
CN1CCN(c2ccc(Nc3c4ccccc4nc4ccccc34)cc2)CC1	SNU-449	cell growth or viability		imaging	72 h		4.68 µM
NCc1ccc(-c2nn(Cc3ccccc3)c3ccccc23)o1	CC-LP-1	cell growth or viability		ATP luminescence			> 46 µM
CONC(=O)c1cccc2c1cc(C)n2-c1nc2c(c(NCc3ccccc3)n1)CCCN2	KMS-11	cell growth or viability			72 h		2.1 µM
C#Cc1cccc(Nc2ncnc3cc(OCCOC)c(OCCOC)cc23)c1	BGC-823	cell growth or viability		MTT	48 h		> 20 µM
O=C(NS(=O)(=O)c1ccc(C(F)(F)F)cc1)c1cc2ccccc2n1Cc1ccc(Br)c2ccccc12	mouse BMDM	IL-1β release	inhibitor	ELISA		LPS-stimulated	7.28 µM
COc1ccc(Nc2ncnc3c2ncn3Cc2ccc(C(=O)Nc3ccccc3N)cc2)cc1	NB-4	cell growth or viability		MTT	72 h		2.44 µM
OCc1ccc(-c2nn(Cc3ccccn3)c3cccnc23)o1	CC-LP-1	cell growth or viability		ATP luminescence			> 46 µM
O=C(NO)c1ccc(Cn2cnc3c(Nc4ccc(F)c(Cl)c4)ncnc32)cc1	HEL	cell growth or viability		MTT	72 h		3.54 µM

Compound	cell line	read-out	action	method	time	notes	IC50
O=C(CSc1nc2ccccc2s1)N/N=C/c1ccc(OCC(=O)Nc2cccc([N+](=O)[O-])c2)cc1	HEL 299	cell growth or viability		MTS	72 h		> 100 µM
Nc1ccccc1NC(=O)c1ccc(Cn2cnc3c(Nc4ccc(Br)cc4F)ncnc32)cc1	NB-4	cell growth or viability		MTT	72 h		0.39 µM
COc1cc(Cn2nc(-c3ccc(CO)o3)c3ccccc32)ccn1	CC-LP-1	cell growth or viability		ATP luminescence			> 46 µM
O=C(CSc1nc2ccccc2s1)N/N=C/c1ccc(OCC(=O)Nc2ccc(Br)cc2)cc1	HEL 299	cell growth or viability		MTS	72 h		> 100 µM
O=c1[nH]cc(F)c(=O)[nH]1	HSF	cell growth or viability		MTT	48 h		76.9 µM
C(=N\Nc1cc(N/N=C/c2ccc3ccccc3n2)ncn1)/c1ccc2ccccc2n1	BGC-823	cell growth or viability		MTT	48 h		12.3 µM
CN(C)c1cccc2c(S(=O)(=O)NCCCCN=C=S)cccc12	HDFa	cell growth or viability		MTT	24 h		28.4 µM
OCc1ccc(-c2nn(Cc3cccnc3)c3cccnc23)o1	CC-LP-1	cell growth or viability		ATP luminescence			> 46 µM
O=c1[nH]cc(F)c(=O)[nH]1	BGC-823	cell growth or viability		MTT	48 h		15.2 µM
OCc1ccc(-c2nn(Cc3ccccc3)c3ccccc23)o1	CC-LP-1	cell growth or viability		ATP luminescence			> 46 µM
O=C(CSc1nc2ccccc2s1)N/N=C/c1ccc(OCC(=O)Nc2ccc([N+](=O)[O-])cc2)cc1	HEL 299	cell growth or viability		MTS	72 h		> 100 µM
OCc1ccc(-c2nn(Cc3ccccn3)c3ccccc23)o1	CC-LP-1	cell growth or viability		ATP luminescence			> 46 µM
Cc1cc(NS(=O)(=O)c2ccc(NC(=O)/C(C#N)=C/c3ccc(N4CCOCC4)cc3)cc2)no1	HSF	cell growth or viability		MTT	48 h		> 200 µM
COc1ccc(Nc2ncnc3c2ncn3Cc2ccc(C(=O)NO)cc2)cc1	HEL	cell growth or viability		MTT	72 h		0.8 µM
COc1cccc2c1C(=O)c1c(O)c3c(c(O)c1C2=O)C[C@@](O)(C(=O)CO)C[C@@H]3O[C@H]1C[C@H](N)[C@H](O)[C@H](C)O1	BGC-823	cell growth or viability			96 h		0.0818 µM
Nc1ccccc1NC(=O)c1ccc(Cn2cnc3c(Nc4ccc(Cl)cc4)ncnc32)cc1	NB-4	cell growth or viability		MTT	72 h		0.73 µM
Cc1cc(NS(=O)(=O)c2ccc(NC(=O)/C(C#N)=C/c3ccc(N4CCCC4)cc3)cc2)no1	HSF	cell growth or viability		MTT	48 h		> 200 µM
